# Laboratory results as given in ChEMBL document CHEMBL4665631, “Synthesis and biological evaluation of paclitaxel and vorinostat co-prodrugs for overcoming drug resistance in cancer therapy in vitro” (Bioorg Med Chem, 2019).
# The source made the active and inactive calls. The rule behind the calls is not given here.
# Legend:
# [1] = test system: MCF7; experiment: Cytotoxicity against human MCF7 cells after 72 hrs by SRB assay; type: functional, cell-based; conditions: MCF7, 72 h
# [2] = test system: NCI/ADR-RES; experiment: Cytotoxicity against human MCF7/ADR cells after 72 hrs by SRB assay; type: functional, cell-based
# [3] = Retention time of the compound by HPLC method; type: physicochemical
# How it was run: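 Reversed-phase HPLC with a gradient of acetonitrile and water, both containing 0.1% formic acid, at 1 mL/min. Gradient ran 5% to 95% acetonitrile over 0–15 min, then held at 95% from 15 to 25 min. Injection volume 50 µL.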
# [4] = biological target: T1, Histone deacetylase (Homo sapiens) (UniProt Q13547+O15379+Q9UBN7+Q92769+Q9UQL6+Q8WUI4+Q9BY41+Q96DB2+P56524+Q9UKV0+Q969S8); experiment: Inhibition of HDAC in human MCF7 cells assessed as increase in tubulin acetylation measured after 10 to 24 hrs by Western blot analysis; type: cell-based; conditions: time hrs 10-24
# How it was run: (§1)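 Cells in logarithmic phase seeded in 6-well plates and cultured overnight. Compound exposure at 37 °C for 10 h and 24 h, with untreated cells as control. Cells lysed in RIPA buffer and lysates boiled. Proteins separated by SDS-PAGE and semidry-transferred to nitrocellulose. Membranes probed with primary antibody overnight at 4 °C, then HRP-conjugated secondary antibody for 1 h at room temperature. Detection by chemiluminescence imaging.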
# [5] = biological target: T1, Histone deacetylase (Homo sapiens); experiment: Inhibition of HDAC in human HCT-116 cells assessed as increase in tubulin acetylation measured after 10 to 24 hrs by Western blot analysis; type: cell-based; conditions: time hrs 10-24; how it was run: as §1
# [6] = biological target: T1, Histone deacetylase (Homo sapiens); experiment: Inhibition of HDAC in human MCF7/ADR cells assessed as increase in tubulin acetylation measured after 10 to 24 hrs by Western blot analysis; type: cell-based; conditions: NCI/ADR-RES, time hrs 10-24; how it was run: as §1
# [7] = Half life in human plasma by HPLC analysis; type: ADME, cell-free
# How it was run: (§2)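 Co-prodrug diluted into human or mouse plasma and incubated at 37 °C. Sampled at 0.5, 1, 2, 3, 4, 5 and 6 h. Each aliquot quenched with an equal volume of cold acetonitrile and centrifuged. Supernatant analysed by RP-HPLC, with compounds quantified against an external-standard concentration–area curve.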
# [8] = Drug degradation in PBS assessed as SAHA release at pH 7.4 after 48 hrs by HPLC analysis; conditions: buffer, pH 7.4, 48 h
# [9] = Half life in mouse plasma by HPLC analysis; type: ADME, cell-free; how it was run: as §2
# [10] = Half life of compound in PBS buffer at pH 7.4 by HPLC analysis; type: physicochemical
# How it was run: (§3)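 Co-prodrug stock diluted in 10 mM PBS at pH 7.4 or 6.0 and held at 37 °C. Sampled at 0.5, 1, 2, 3, 4, 6, 12 and 24 h. Intact co-prodrug, released PTX and released SAHA resolved by RP-HPLC. Amounts taken from external-standard concentration curves.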
# [11] = test system: HCT-116; experiment: Cytotoxicity against human HCT-116 cells after 72 hrs by SRB assay; type: functional, cell-based; conditions: HCT-116, 72 h
# [12] = Drug degradation in PBS assessed as PTX release at pH 7.4 after 48 hrs by HPLC analysis; conditions: buffer, pH 7.4, 48 h
# [13] = Stability in PBS at pH 6 assessed as compound remaining after 24 hrs by HPLC analysis; type: physicochemical; conditions: read-out: Stabilty; how it was run: as §3
Retention_time [3],inhibition [4],inhibition [5],inhibition [6],half-life [7],Drug degradation [8],half-life [9],half-life [10],Drug degradation [12],remaining at 24 h [13],SMILES,IC50 [1],IC50 [2],IC50 [11]
13.81 min,Active,Active,Active,–,–,–,–,–,–,CC(=O)O[C@H]1C(=O)[C@@]2(C)[C@H]([C@H](OC(=O)c3ccccc3)[C@]3(O)C[C@H](OC(=O)[C@H](O)[C@@H](NC(=O)c4ccccc4)c4ccccc4)C(C)=C1C3(C)C)[C@]1(OC(C)=O)CO[C@@H]1C[C@@H]2O [PACLITAXEL],< 1.5 nM,> 10000 nM,–
14.62 min,Active,Active,Active,30 min,56.8%,30 min,120 min,50.3%,> 85%,CC(=O)O[C@H]1C(=O)[C@@]2(C)[C@H]([C@H](OC(=O)c3ccccc3)[C@]3(O)C[C@H](OC(=O)[C@H](OC(=O)CNC(=O)ONC(=O)CCCCCCC(=O)Nc4ccccc4)[C@@H](NC(=O)c4ccccc4)c4ccccc4)C(C)=C1C3(C)C)[C@]1(OC(C)=O)CO[C@@H]1C[C@@H]2O,1.5 nM,1380 nM,9.55 nM
8.42 min,–,–,–,–,–,–,–,–,–,O=C(CCCCCCC(=O)Nc1ccccc1)NO [VORINOSTAT],–,–,–
13.63 min,–,–,–,–,–,–,–,–,–,CC(=O)O[C@H]1C(=O)[C@@]2(C)[C@H]([C@H](OC(=O)c3ccccc3)[C@]3(O)C[C@H](OC(=O)[C@H](OC(=O)CCC(=O)O)[C@@H](NC(=O)c4ccccc4)c4ccccc4)C(C)=C1C3(C)C)[C@]1(OC(C)=O)CO[C@@H]1C[C@@H]2O,–,–,–
15.06 min,–,–,–,30 min,–,30 min,–,–,> 85%,CC(=O)O[C@H]1C(=O)[C@@]2(C)[C@H]([C@H](OC(=O)c3ccccc3)[C@]3(O)C[C@H](OC(=O)[C@H](OC(=O)CCC(=O)ONC(=O)CCCCCCC(=O)Nc4ccccc4)[C@@H](NC(=O)c4ccccc4)c4ccccc4)C(C)=C1C3(C)C)[C@]1(OC(C)=O)CO[C@@H]1C[C@@H]2O,62.4 nM,4020 nM,144 nM
